# Assay outcomes: PubChem BioAssay, several laboratories
# KCNQ1 pot – human KCNQ1 channel potentiation or activation. P51787. CHO-K1 KCNQ1, thallium flux FluxOR fluorescence; hits give high values. B-score at 10 µM. hit rate 0.35% among 310,000;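 active means fluorescence ratio B-score, a plate-corrected score, at least three library SD, with initial intensity B-score within 5 SD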
#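 Assay system: CHO-K1 cells stably expressing KCNQ1. Medium: assay buffer for compound exposure, DMSO matched across wells. Timing: 37 °C overnight plating, 90-min dark dye load, 20-min compound pretreatment. Signal: kinetic FluxOR fluorescence, 10 s baseline plus 110 s post-stimulus.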
# KCNK3 inh – human KCNK3 channel inhibition, primary screen; O14649; CHO-KCNK3 thallium flux, FluxOR fluorescence; hits give low values; B-score at 10 µM; hit rate 0.84% among 340,000;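 active means B-score under library mean minus 4 SD, starting fluorescence ratio at most library mean plus 5 SD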;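 further: more negative B-score means stronger inhibition of thallium flux through KCNK3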
# hERG rescue – hERG (human) protection from proarrhythmic block. CHO-hERG, FluxOR thallium flux, dofetilide IC70 present. activation (rescue from dofetilide block), less the hit threshold, % at 10 µM. hit rate 0.51% among 310,000. AID 1511;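 active means activation above the mean of controls blocked by dofetilide plus 5 SD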;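 further: thallium influx through hERG after potassium depolarization seen as dye fluorescence rise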
# KCC2 mod – modulates chloride dependent transport by human KCC2; Q9H2X9; KCC2 cells, thallium flux FluoZin-2 fluorescence; B-score of Tl+ flux slope (higher = more flux/activation; lower = inhibition) at 10 µM; hit rate 2.2% among 190,000;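 active means thallium flux slope and its plate-corrected score both differing from the plate sample mean at a set confidence after two filtering rounds, in either direction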;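 further: slope of fluorescence scaled to starting intensity during 10 to 20 s after thallium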
# KCNK9 inh – inhibitors of human KCNK9 two-pore domain potassium channel | HEK293 KCNK9, FluxOR thallium flux fluorescence; hits give low values | B-score at 10 µM | hit rate 1.2% among 310,000 | AID 488922;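 active means ratio B-score over 3 SD below the library mean, with starting fluorescence within 5 SD of its mean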;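 further: negative B-score means less thallium flux so channel inhibition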
# KCNQ1 block – inhibitors of human KCNQ1 potassium channel; P51787; CHO-K1 KCNQ1, FluxOR thallium flux fluorescence; hits give high values; B-score at 10 µM; hit rate 1.3% among 310,000;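 active means compounds whose thallium flux B-score, printed positive for inhibition, exceeds three library SD while starting fluorescence stays within three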;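 further: channel opened by potassium depolarization with thallium stimulus after 20 min compound exposure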
# Starred values were filed as active, the others as inactive; i = inactive; · = not tested or not shown. Rows were chosen to be rich in hits. Some 4.1% of all compounds tested hit in one or more screens of this group.
SMILES,KCNQ1 pot,KCNK3 inh,hERG rescue,KCC2 mod,KCNK9 inh,KCNQ1 block
CC(C)NS(=O)(=O)c1ccc(NC(=O)C(C)Oc2ccc(C(=O)c3ccccc3)cc2)cc1 (centres undefined),12*,i,-4,0.58,i,i
COCc1cc(=O)n2[nH]c(SC)nc2n1,i,i,-7,-0.15,i,i
Cc1ccc(C)c(S(=O)(=O)C(C#N)c2nc3ccccc3nc2N2CCCC2)c1 (centres undefined),i,i,-11,-2.1,-8.1*,i
COc1ccc(NC(=O)c2ccc3c(SCC(=O)O)c4c(nc3c2)CCCC4)cc1Cl,i,·,7.8*,-3.3,i,i
CC(=O)c1ccc(N=C2C(=O)Nc3ccccc32)cc1,i,i,-3,·,i,i
Cc1cc(O)c(-c2cc(C(=O)Nc3ccc(S(=O)(=O)N4CCOCC4)cc3)[nH]n2)cc1C,i,i,-2,·,i,i
CCOc1ccc(Br)cc1S(=O)(=O)Nc1ccc(C(=O)Nc2ccc(C)cc2)cc1,i,i,-4,0.71,-7.1*,i
COc1ccc(C(=O)CC(Nc2ccc([N+](=O)[O-])cc2)c2ccc(OC)cc2)cc1 (centres undefined),i,i,-12,-0.7,i,9*
COc1ccc(-c2nc(CS(=O)CC(=O)NCc3cccnc3)c(C)o2)cc1 (centres undefined),i,i,-10,1.4,i,i
CCOC(=O)[C@@H]1[C@H]2COc3cc(OC)ccc3[C@@H]2N2C(=O)N(c3ccc(Br)cc3)C(=O)[C@]12C,i,i,-7,·,i,i
CCOc1cc(CNCc2ccccc2)ccc1OCc1ccc(Cl)cc1,i,i,-21,·,i,7*
COc1cc(CCC(=O)NNC(=O)c2ccc(Cl)cc2)cc(OC)c1OC,i,i,0,·,i,i
Cc1cc(C)c(COc2ccc(/C=N/n3c(C)n[nH]c3=S)cc2)c(C)c1,i,i,-6,2,i,i
Cc1cc(C)c2ccc(C)[n+]([O-])c2c1O,8*,i,-7,0.48,i,i
CC12CC3CC(C)(C1)CC(C(=O)NC(=S)N1CCOCC1)(C3)C2,i,i,-1,5*,i,i
O=[N+]([O-])c1ccc(/C=N/NC(=S)Nc2ccccc2F)o1,i,i,-10,28*,i,i
COc1cccc(/C=C(/C(=O)OCC(=O)NC2CCCCCCC2)c2ccccc2)c1,i,i,-25,-1,-9.9*,10*
Cc1n[nH]c(=S)n(/N=C/c2ccccn2)c1=O,i,i,-2,·,i,i
CN(C)S(=O)(=O)c1cccc(NC(=O)Cc2ccc(Cl)cc2)c1,i,i,-1,-1.7,i,i
S=C1N(c2ccccc2)C(c2ccccc2)N2CCCN12 (centres undefined),8*,i,-7,0.28,i,i
CCN1C(=O)c2cccc3c(NC(=O)c4ccc5c(c4)OCCO5)ccc1c23,i,-10*,-7,-0.029,i,i
CCN(CC)S(=O)(=O)c1ccc(NC(=O)C2CCCO2)cc1 (centres undefined),i,i,-8,·,i,i
CCOC(=O)c1cc(-c2ccccc2)sc1NC(=O)C(C)Sc1nnc(C)s1 (centres undefined),i,i,-9,0.039,-7*,i
O=C1CCCC/C1=C/NCc1ccccc1,i,i,-12,-0.31,i,i
Cc1cccc(NC(=O)c2ccc(-c3ccccc3[N+](=O)[O-])o2)c1,i,i,-33,-1.5,i,i
SMILES,KCNQ1 pot,KCNK3 inh,hERG rescue,KCC2 mod,KCNK9 inh,KCNQ1 block
COCCOC(=O)/C(=C/c1ccc(OC(=O)c2ccccc2)cc1)C(C)=O,13*,i,-20,-0.81,i,i
Cc1ccc(/C=C/C(=O)Oc2ccc(C#N)cc2)o1,i,·,-10,·,i,i
Fc1ccc(/C=N/NC(=S)Nc2cccnc2)cc1,i,i,-8,1.6,i,i
Cc1ccc(/C=C/C(=O)N2CC(C)CC(C)C2)o1 (centres undefined),i,i,-14,0.19,i,i
COc1ccc(-c2nn(-c3ccccc3)cc2C(=O)NC(=S)NNC(=O)c2ccncc2)cc1,i,i,17*,2.8,i,i
Cc1[nH]n(-c2ccccc2)c(=O)c1C=Nc1ccc2[nH]c(=O)[nH]c2c1,i,i,-3,-0.58,i,i
O=[N+]([O-])c1ccc(O)c(/C=N/n2c(CO)nc3ccccc32)c1,i,i,-9,-1.5,i,i
Cc1ccc(/C=C/C(=O)c2ccccc(=O)c2O)cc1C,34*,i,9.1*,32*,i,i
COc1ccc(OC)c(/C=N/NC(=O)c2ccc(Cn3cc([N+](=O)[O-])cn3)o2)c1,i,i,-5,-0.66,i,i
Cc1ccccc1-c1nnn(Cc2cccc(S(=O)(=O)N3CCOCC3)c2)n1,·,-9*,·,·,·,·
O=C1NC(=Nc2ccccc2Cl)S/C1=C\c1cccc([N+](=O)[O-])c1O,i,i,-13,·,i,6*
Brc1ccc(OCc2nc(-c3ccccn3)n[nH]2)cc1,i,i,-5,1,i,i
CCC(C(=O)NCCCN1CCN(CCCNC(=O)C(CC)c2ccccc2)CC1)c1ccccc1 (centres undefined),i,i,4.9*,·,i,i
CCn1c(C)c(C)c2cc(C(=O)Nc3cccc(Cl)c3)ccc21,i,i,-18,-0.003,i,6*
CCC1CCCCN1Cc1ccc(OC)c(C)c1C (centres undefined),i,i,5.3*,·,i,i
CCC(=O)N1C(C(=O)O)CSC1c1ccc(OC)cc1 (centres undefined),i,i,-6,0.11,i,i
COc1cc(/C=C(\C#N)c2nc3ccc(C)cc3[nH]2)c([N+](=O)[O-])cc1OC,i,i,-6,·,i,i
COc1ccc(C(=O)/C(C#N)=N/Nc2ccc([N+](=O)[O-])cc2)cc1,i,i,-10,-3.6*,i,6*
CC(Oc1ccc(Cl)cc1Cl)C(=O)NC(=S)N1CCc2ccccc21 (centres undefined),9*,i,28*,44*,i,i
CC(=O)Nc1ccc(S(=O)(=O)N2CCSC2c2ccco2)cc1 (centres undefined),i,i,-10,·,i,i
CCOC(=O)c1cc(NC(=O)c2ccccc2)c(=O)oc1C(F)(F)F,·,i,·,-0.68,·,·
O=C(CSc1cn[nH]n1)Nc1cccc(C(F)(F)F)c1,i,i,-10,·,-7.5*,i
O=C(COC(=O)c1cc(-c2cccs2)nn1-c1ccccc1)Nc1cccc([N+](=O)[O-])c1,i,i,-8,-0.42,-6.8*,i
